Tests used:
Cynomolgus monkey = test: Total drug excretion in cynomolgus monkey at 3 mg/kg, po administered as single dose after 0 to 48 hrs by scintillation counting method; type: ADME, organism-based, Macaca fascicularis; design: dose 3 mg/kg, route oral; conditions: in vivo
Method in brief: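 Fasted male cynomolgus monkeys (n = 4) were dosed with 14C-labelled drug at 3 mg/kg, iv via saphenous vein (191 µCi/kg) or orally by stomach catheter (156.5 µCi/kg). Urine, feces and cage-wash water were collected to 336 h. Radioactivity was measured by liquid scintillation counting, with feces homogenized in water, and expressed as % of dose.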

[1] = Drug excretion in cynomolgus monkey feces at 3 mg/kg, po administered as single dose after 0 to 48 hrs by scintillation counting method; type: ADME, organism-based, Macaca fascicularis; design: dose 3 mg/kg, route oral; conditions: in vivo
Method in brief: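 Fasted cynomolgus monkeys (n = 4) received [14C]-labelled drug at 3 mg/kg, iv via saphenous vein (191 µCi/kg) or orally by stomach catheter (156.5 µCi/kg). Urine, feces and water cage-wash were collected to 336 h. Samples were counted by liquid scintillation; feces were homogenized in 4-fold water. Results are % of dose, mean ± S.D.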

[2] = Drug excretion in bile duct cannulated F344 rat bile at 1 mg/kg, iv administered as single dose after 0 to 48 hrs by scintillation counting method; type: ADME, organism-based; design: dose 1 mg/kg, route intravenous; conditions: in vivo
Method in brief: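 Common bile duct was cannulated under diethyl ether in fasted F344 rats. After recovery, [14C]-labelled drug (1 mg/kg, 41.9 µCi/kg) was given iv via tail vein or by oral gavage (n = 4). Rats were held in Bollman cages and bile was collected at 4°C over 0–48 h intervals. Bile was counted by liquid scintillation; % of dose.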

Ileum = test: Drug distribution in F344 rat ileum at 1 mg/kg, po administered as single dose after 2 hrs by scintillation counting method; type: ADME, organism-based; design: dose 1 mg/kg, route oral; conditions: in vivo
Method in brief: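 [14C]-labelled drug (1 mg/kg, 42.4 µCi/kg) was given orally to fasted F344 rats (148–168 g, n = 3). Contents of stomach, duodenum+jejunum, ileum and cecum were washed out with water at 0.5–8 h, homogenized, solubilized and counted by liquid scintillation. Results are % of dose, mean ± S.D.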

[3] = Drug metabolism in rat kidney […] S9 fractions at 0.42 uCi/ml assessed as metabolite formation in presence of NADPH after 1 hr at 37 degC by LC-MS/MS method; type: ADME, subcellular; conditions: s9, 1 h
Rattus norvegicus [4] = test: Total drug excretion in bile duct cannulated F344 rat at 1 mg/kg, iv administered as single dose after 0 to 48 hrs by scintillation counting method; type: ADME, organism-based; design: dose 1 mg/kg, route intravenous; conditions: in vivo
Method in brief: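 Under ether anesthesia, the common bile duct of fasted F344 rats was cannulated. After recovery, rats received 1 mg/kg (41.9 µCi/kg) of the 14C-labelled compound iv or by oral gavage (n = 4). They were kept in Bollman cages, and bile was collected at 0–6, 6–24, 24–30 and 30–48 h at 4°C. Radioactivity was measured by liquid scintillation counting as % of dose.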

[5] = Drug excretion in cynomolgus monkey urine at 3 mg/kg, po administered as single dose after 0 to 48 hrs by scintillation counting method; type: ADME, organism-based, Macaca fascicularis; design: dose 3 mg/kg, route oral; conditions: in vivo
[6] = Half life in F344 rat at 0.3 mg/kg, iv administered as single dose by LC-MS/MS method; type: ADME, organism-based; design: dose 0.3 mg/kg, route intravenous; conditions: in vivo
Method in brief: (§1)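 Fasted male F344 rats (146–185 g, n = 4 per dose) received single i.v. CS-1036. Plasma was sampled up to 48 h and analysed by LC-MS/MS. t1/2 came from noncompartmental regression of three or more log-transformed terminal-phase points. Mean ± S.D.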

[7] = AUClast in F344 rat at 1 mg/kg, po administered as single dose by LC-MS/MS method; type: ADME, organism-based; design: time 0 - last, dose 1 mg/kg, route oral; conditions: plasma
Method in brief: (§2)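 Fasted male F344 rats (146–185 g) or male cynomolgus monkeys (3.48–4.29 kg), n = 4 per dose, given single iv or oral dose of 0.3, 1.0, 3.0 or 10.0 mg/kg; monkeys dosed with 2-week washouts. Blood sampled to 48 h; plasma stored frozen. LC-MS/MS with deuterated internal standard. Noncompartmental analysis: AUClast by trapezoidal rule; AUC0–inf = AUClast + Ctz/terminal rate constant; mean ± S.D.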

[8] = AUC (0 to infinity) in cynomolgus monkey at 10 mg/kg, iv administered as single dose by LC-MS/MS method; type: ADME, organism-based, Macaca fascicularis; design: dose 10 mg/kg, route intravenous, time infinity; conditions: plasma; method in brief: as §2
[9] = AUClast in F344 rat at 3 mg/kg, po administered as single dose by LC-MS/MS method; type: ADME, organism-based; design: time 0 - last, dose 3 mg/kg, route oral; conditions: plasma; method in brief: as §2
[10] = Oral bioavailability in F344 rat at 1 mg/kg administered as single dose by LC-MS/MS method; type: ADME, organism-based; conditions: in vivo
Method in brief: (§3)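 Male F344 rats (146–185 g) and male cynomolgus monkeys (3.48–4.29 kg), n = 4 each, fasted overnight, received single iv or oral doses of 0.3, 1.0, 3.0 or 10.0 mg/kg. Monkeys had 2-week washouts between doses. Plasma was sampled to 48 h and assayed by LC-MS/MS with deuterated internal standard. Noncompartmental analysis: tmax observed; t1/2 by regression on ≥3 terminal log points; Vss = dose·AUMC/(AUC0–inf)²; Foral = oral/iv AUC0–inf at the same dose.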

[11] = Oral bioavailability in F344 rat at 0.3 mg/kg administered as single dose by LC-MS/MS method; type: ADME, organism-based; conditions: in vivo; method in brief: as §3
[12] = Clearance in F344 rat at 0.3 mg/kg, iv administered as single dose by LC-MS/MS method; type: ADME, organism-based; design: dose 0.3 mg/kg, route intravenous; conditions: in vivo
Method in brief: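 Fasted male F344 rats (146–185 g) and male cynomolgus monkeys (3.48–4.29 kg), n = 4 each, received a single iv dose; monkeys had 2-week washouts between doses. Blood was sampled up to 48 h and plasma stored at […]. Plasma parent was quantified by LC-MS/MS with a deuterated internal standard. CL = dose/AUC0–inf by noncompartmental analysis; mean ± S.D.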

[13] = Half life in F344 rat at 0.3 mg/kg, po administered as single dose by LC-MS/MS method; type: ADME, organism-based; design: dose 0.3 mg/kg, route oral; conditions: in vivo
[14] = AUClast in F344 rat at 10 mg/kg, po administered as single dose by LC-MS/MS method; type: ADME, organism-based; design: time 0 - last, dose 10 mg/kg, route oral; conditions: plasma; method in brief: as §2
[15] = AUClast in cynomolgus monkey at 10 mg/kg, iv administered as single dose by LC-MS/MS method; type: ADME, organism-based, Macaca fascicularis; design: time 0 - last, dose 10 mg/kg, route intravenous; conditions: plasma; method in brief: as §2
[16] = AUC (0 to infinity) in F344 rat at 3 mg/kg, iv administered as single dose by LC-MS/MS method; type: ADME, organism-based; design: time infinity, dose 3 mg/kg, route intravenous; conditions: plasma; method in brief: as §2
[17] = AUClast in F344 rat at 0.3 mg/kg, po administered as single dose by LC-MS/MS method; type: ADME, organism-based; design: time 0 - last, dose 0.3 mg/kg, route oral; conditions: plasma; method in brief: as §2
[18] = Half life in F344 rat at 10 mg/kg, iv administered as single dose by LC-MS/MS method; type: ADME, organism-based; design: dose 10 mg/kg, route intravenous; conditions: in vivo; method in brief: as §1
Rattus norvegicus [19] = test: Reduction in plasma glucose in starch loaded po dosed ZDF rat; type: functional
Method in brief: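 Male ZDF rats were acclimatized to 10 weeks of age and fasted overnight (n = 8 per group). They were given oral compound (0–0.1 mg/kg) in starch suspension (2 g/kg); a nonstarch control received water at 10 ml/kg. Plasma glucose was measured at −15 min (taken as baseline) and at 0.5, 1, 2 and 4 h with an automatic analyzer. ΔAUC of glucose change was calculated by the trapezoidal rule. ED50 came from a sigmoid Emax model bounded by the starch and nonstarch controls, and groups were compared by Dunnett test.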

[20] = AUClast in cynomolgus monkey at 3 mg/kg, po administered as single dose by LC-MS/MS method; type: ADME, organism-based, Macaca fascicularis; design: time 0 - last, dose 3 mg/kg, route oral; conditions: plasma; method in brief: as §2

C[C@H]1O[C@@H](O[C@H]2[C@H](O)[C@@H](O)[C@@H](O[14C@H]3[14C@H](O)[14CH2]N[14C@@H]3[14CH2]O)O[C@@H]2CO)[C@H](O)[C@@H](O)[C@@H]1O
Drug excretion (Cynomolgus monkey): 83.8%
Drug excretion [1]: 78.5%
Drug excretion [2]: 0.37%
Drug uptake (Ileum): 33.9%
Drug metabolism [3]: metabolite_not_detected
Drug excretion (Rattus norvegicus [4]): 0.37%
Drug excretion [5]: 4.54%

C[C@H]1O[C@@H](O[C@H]2[C@H](O)[C@@H](O)[C@@H](O[C@H]3[C@H](O)CN[C@@H]3CO)O[C@@H]2CO)[C@H](O)[C@@H](O)[C@@H]1O
half-life [6]: 14.6 h
AUC(0-t) [7]: 110 ng·h/mL
AUC(0-inf) [8]: 74500 ng·h/mL
AUC(0-t) [9]: 324 ng·h/mL
bioavailability [10]: 2.33%
bioavailability [11]: 2.44%
clearance [12]: 2.73 mL/min/kg
half-life [13]: 2.69 h
AUC(0-t) [14]: 1050 ng·h/mL
AUC(0-t) [15]: 74300 ng·h/mL
AUC(0-inf) [16]: 18800 ng·h/mL
AUC(0-t) [17]: 42.1 ng·h/mL
half-life [18]: 21.5 h
ED50 (Rattus norvegicus [19]): 0.015 mg/kg
inhibition (Rattus norvegicus [19]): Dose-dependent effect
AUC(0-t) [20]: 186 ng·h/mL
